High-throughput results (PubChem)
Most compounds without a hit are left out; they make up all but 2.9% or so of the library.
SENP6 block: blocks the human protease SENP6; Recombinant SENP6 catalytic domain, aminoluciferin luminescence; 1.8% of 330,000 active; Q9GZR1; inhibition, % at 10 µM;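 active = inhibition above about 50% at the single tested dose, limit read from the data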
SENP1 FRET inh: SENP1 (human) catalytic domain inhibition; recombinant SENP1 catalytic domain, CyPet-SUMO1-YPet FRET cleavage; 0.21% of 360,000 active; Q9P0U3; inhibition, % at 10 µM;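 active = inhibition at least 30% at 10 µM, raw YFP signal under a set limit, fluorescence ratio 0.5 to 1.5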
Target sequence (Q9P0U3 419-644 limits assumed): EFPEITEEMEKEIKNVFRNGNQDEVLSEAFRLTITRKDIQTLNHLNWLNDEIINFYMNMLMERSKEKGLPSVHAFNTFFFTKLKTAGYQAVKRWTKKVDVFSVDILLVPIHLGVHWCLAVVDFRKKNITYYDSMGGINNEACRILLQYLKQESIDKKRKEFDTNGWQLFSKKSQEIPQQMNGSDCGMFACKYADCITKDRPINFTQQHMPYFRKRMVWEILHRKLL
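Material: hSENP1 catalytic domain, recombinant; medium: Tris pH 8 with BME, BSA, NP40 and catalase; compound: single concentration of 10 µM compound, 0.5% DMSO final; technique: FRET read of cyan and yellow fluorescence; timing: 50 min enzyme reaction, room temperature, light-protected; reagent: SFCypet-SUMO1-SFYpet substrate at 25 nM; control set: no-enzyme low, enzyme-DMSO high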
SENP7 block: inhibitors of human SENP7 protease | recombinant SENP7, Z-RLRGG-aminoluciferin luminescence, 40 min | inhibition, % at 5 µM | 1.5% of 330,000 active;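 active = inhibition above about 50% at the single test dose, limit read from the data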
Apaf-1 inh: human Apaf-1 inhibition | O14727 | reconstituted apoptosome caspase-3 activity, DEVD-Rh110 fluorescence | 0.71% of 330,000 active | inhibition, % at 20 µM; active = inhibition of at least 40% at 20 µM
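Material: cell-free apoptosome with Apaf-1, procaspase-3 and caspase-9; Buffer or medium: Hepes pH 7.5 with detergent and BSA; Reagent: cytochrome c trigger plus (Z-DEVD)2-Rh110 caspase-3 substrate; Times: compound with Apaf-1, dATP, procaspase-3 30 min, then 50 min reaction, room temperature; Technique: Rh110 fluorescence intensity.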
SENP8 block-1: SENP8 (human) protease inhibition. Q96LD8. recombinant SENP8, Nedd8 substrate fluorescence. inhibition, % at 20 µM. 0.64% of 360,000 active. AID 602440; in the data active = inhibition mostly above about 40%, no sharp cut-off; inactive = mostly below about 27%
Target sequence (Q96LD8 whole entry, looked up): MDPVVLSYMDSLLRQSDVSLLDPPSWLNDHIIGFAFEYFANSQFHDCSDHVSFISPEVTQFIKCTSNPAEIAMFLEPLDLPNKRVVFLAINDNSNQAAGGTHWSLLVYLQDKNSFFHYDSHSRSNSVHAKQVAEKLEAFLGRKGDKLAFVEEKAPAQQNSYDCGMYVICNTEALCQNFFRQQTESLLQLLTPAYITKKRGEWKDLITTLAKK
SENP8 block-2: blocks the human protease SENP8. purified SENP8, Z-RLRGG-aminoluciferin cleavage, luminescence. inhibition, % at 10 µM. 1.2% of 330,000 active. AID 2540; in the data active = inhibition above about 50%
Each line names hits and unclear results; the compound was inactive in the other large screens.

O=C1N/C(=N/O)S/C1=C/c1cccc([N+](=O)[O-])c1	SENP6 block 57
Cc1ccc(-c2cn3nc(C)c(C)nc3n2)cc1	SENP8 block-2 52.6
CN(Cc1ccc(OC(F)F)cc1)C(=O)c1ccc2c(=O)n3c(nc2c1)CCC3	none
C#CCOCCOCCOCCNc1nc(N2CCN(C(=O)CCCCCCCCCCNC(=O)[C@H](CCCCN)n3cc(C)nn3)CC2)nc(N2CCN(C(=O)CCCCCCCCCCNC(=O)[C@H](CCCCN)n3cc(CCCC(=O)O)nn3)CC2)n1	Apaf-1 inh 62.7
COc1ccc(/C=C/C(=O)Nc2ccccc2C(=O)O)cc1OC	SENP6 block 72.2, SENP8 block-2 62.7
CCN1CCN(Cc2ccc(NC(=O)c3cc(NC(=O)c4cc5cccc(OC)c5o4)cc(OC)c3)cc2C(F)(F)F)CC1	Apaf-1 inh 63.1
COc1cc(C2Nc3cccc4cccc(c34)N2)cc(OC)c1O	SENP7 block 98, SENP8 block-1 58
CCOc1cc(N2CCOCC2)c(OCC)cc1NC(=O)CSc1cccc[n+]1[O-]	SENP8 block-1 47
CC(C(=O)N1CCN(C(=O)c2ccco2)CC1)N1C(=O)NC2(CCCCC2C)C1=O (centres undefined)	none
CCOC(=O)c1nc2ccc(C)cc2c2c1C1CC(c3c(Cl)cccc31)N2C(=O)OCc1ccccc1 (centres undefined)	none (no result: SENP6 block, SENP7 block, Apaf-1 inh, SENP8 block-2)
O=C(Nc1ccc2c(c1)OCO2)c1ccc2c(c1)OCO2	SENP6 block 86.1, SENP7 block 84.5, SENP8 block-2 67.1
Oc1cc2c(cc1O)C1c3ccc(O)c(O)c3OCC1(O)C2 (centres undefined)	SENP8 block-1 69.2
COc1cc(NC(=O)c2cc(-c3cc(F)ccc3OC(C)C)n[nH]2)cc(OC)c1OC	none (no result: SENP6 block, SENP7 block, Apaf-1 inh, SENP8 block-2)
CN(C)/C=C/C(=O)c1ccn(S(=O)(=O)c2ccccc2)c1	none
Cc1cccc(CN2CCN([C@H]3CS(=O)(=O)N[C@@H]3COCc3ccccc3)CC2)c1	none (no result: SENP6 block, SENP7 block, Apaf-1 inh, SENP8 block-2)
CCc1ccc(S(=O)(=O)c2n[nH]n3c2nc(=O)c2ccccc23)cc1	none
Cc1nn(-c2ccccn2)c2c1C(=O)C(Br)CC2 (centres undefined)	SENP8 block-1 66 (no result: SENP6 block, SENP7 block, Apaf-1 inh, SENP8 block-2)
O=c1c2cc(Cl)ccc2nc(-c2ccc(Cl)c(Cl)c2)n1O	SENP6 block 59
CCN(C(=O)CSc1nnc(-c2ccccc2)n1C)C1CCS(=O)(=O)C1 (centres undefined)	none
O=[N+]([O-])c1cccc(-c2nc3ccc([N+](=O)[O-])cc3[nH]2)c1	SENP6 block 98.5, SENP7 block 93.2, SENP8 block-2 94.3
CC(=O)N1C[C@@H](CO)[C@@H](N(C)C(=O)C(C)(C)C)C[C@H]1c1ccccc1	none (no result: SENP6 block, SENP7 block, Apaf-1 inh, SENP8 block-2)
O=C(O)c1cc(N=Nc2c(O)ccc3ccccc23)cc(C(=O)O)c1	none (no result: SENP6 block, SENP7 block, Apaf-1 inh, SENP8 block-2)
COC(=O)c1ccccc1NC(=O)c1cccnc1	none
CN(Cc1ccc(Cl)cc1Cl)C(=O)C1CSC2(C)CCC(=O)N12 (centres undefined)	none (no result: SENP6 block, SENP7 block, Apaf-1 inh, SENP8 block-2)
CCC(C)Sc1ccc(-c2nc3cc(C)ccn3c2NC2CCCCC2)cc1 (centres undefined)	none
O=C(O)c1ccccc1C1=Nc2ccc(O)cc2Oc2cc(O)ccc21	SENP1 FRET inh 59
O=C(c1ccccc1)N(c1ccccc1)c1nccc2ccccc12	none (no result: SENP6 block, SENP7 block, Apaf-1 inh, SENP8 block-2)
FC(F)(F)c1ccc2c(c1)C1C=CCC1C(c1ccncc1)N2 (centres undefined)	SENP8 block-1 44 (no result: SENP6 block, SENP7 block, Apaf-1 inh, SENP8 block-2)
CCOc1ccc(C(=O)NCC(c2ccco2)N2CCOCC2)cc1 (centres undefined)	none
COc1cc(CN2CCC(C(=O)NCCC(C)C)CC2)ccc1OCc1ccccc1	none
COc1cccc2c1C(=O)c1c(O)c3c(c(O)c1C2=O)CC(O)(C(C)=O)CC3OC1CC(N(C)C)C(O)C(C)O1 (centres undefined)	SENP8 block-1 49 (no result: SENP6 block, SENP7 block, Apaf-1 inh, SENP8 block-2)
Cc1cccc(NC(=O)c2cnc3ccccn3c2=O)c1	SENP6 block 81, SENP7 block 67, SENP8 block-2 67
COc1ccc(C(=O)N2CCCCC2c2cc(C(=O)NCc3cccnc3)no2)cc1 (centres undefined)	none (no result: SENP6 block, SENP7 block, Apaf-1 inh, SENP8 block-2)
O=c1[nH]c(-c2ccco2)nc2sc3c(c12)CCCC3	SENP6 block 50.6
O=C(O)c1cc(O)c2c(c1)[C@H]([C@H]1c3cc(C(=O)O)cc(O)c3C(=O)c3c(O[C@@H]4O[C@H](CO)[C@@H](O)[C@H](O)[C@H]4O)cccc31)c1cccc(OC3O[C@H](CO)[C@@H](O)[C@H](O)[C@H]3O)c1C2=O (some centres undefined)	Apaf-1 inh 89
CC(=O)c1cc2c(cc1C)CCCC2(C)C	none (no result: SENP6 block, SENP7 block, Apaf-1 inh, SENP8 block-2)
O=c1[nH]cnc(CN2CCCCC2)c1O	none (no result: SENP6 block, SENP7 block, Apaf-1 inh, SENP8 block-2)
COc1cc(C2Nc3cccc4cccc(c34)N2)ccc1OC(C)=O	none
CCCCOCCCNC(=O)C[C@@H]1C[C@@]2(C(=O)OC)CC(C)(C)CC=C2N(Cc2ccco2)C1=O	none (no result: SENP6 block, SENP7 block, Apaf-1 inh, SENP8 block-2)
CCOc1cc(OCC)cc(C(=O)N2CCC[C@H]2C(=O)N2CCC[C@H]2C(=O)N[C@H](C)c2ccccc2)c1	none (no result: SENP6 block, SENP7 block, Apaf-1 inh, SENP8 block-2)
